Measurements taken from ChEMBL document CHEMBL3272177, “Hypolipidemic alkoxybenzoic acids” (1976).

Assays:
Design in all cases: scale not given: the % may be the effect or the level left
[1] = species: Rattus norvegicus; test: Reduction in sterol level in CFE rat […] in serum at 0.1% of diet treated through diet for 6 days relative to control; type: functional
In short: (§1)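 Compound dissolved in methanol-chloroform (1:3 v/v), mixed into ground rat chow at 0.1, 0.05 or 0.025% (w/w), and solvent evaporated; controls received solvent-treated chow. Rats fed ad libitum with water for 6 days, then killed fed and bled. Serum sterols and triglycerides measured by autoanalyzer. Values given as percent of control, mean ± SE; significance by Student's t test.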

[2] = species: Rattus norvegicus; test: Reduction in sterol level in CFE rat […] in serum at 0.05% of diet treated through diet for 6 days relative to control; type: functional; in short: as §1
[3] = species: Rattus norvegicus; test: Reduction in sterol level in CFE rat […] at 0.025% of diet treated through diet for 6 days relative to control; type: functional, Serum; in short: as §1
[4] = species: Rattus norvegicus; test: Reduction in triglyceride level in CFE rat […] in serum at 0.1% of diet treated through diet for 6 days relative to control; type: functional; in short: as §1
[5] = species: Rattus norvegicus; test: Reduction in triglyceride level in CFE rat […] in serum at 0.05% of diet treated through diet for 6 days relative to control; type: functional; in short: as §1
[6] = species: Rattus norvegicus; test: Reduction in triglyceride level in CFE rat […] at 0.025% of diet treated through diet for 6 days relative to control; type: functional, Serum; in short: as §1

Row | Compound | Activity [1] | Activity [2] | Activity [3] | Activity [4] | Activity [5] | Activity [6]
1 | CCCCCCCCCCCC(CCOc1ccc(C(=O)O)cc1)N=[N+]=[N-] (stereo not drawn) | 76% | 89% | 105% | 55% | 60% | 98%
2 | C=CCCCCCCCCCOc1ccc(C(=O)OC)cc1 | 90% | 94% | 97% | 58% | 52% | 65%
3 | CCCCCCCC/C=C/CCCCCCCCOc1ccc(C(=O)OC)cc1 | 104% | 102% | 102% | 46% | 86% | 73%
4 | CCCCCCCCCCCC(CCOc1ccc(C(=O)O)cc1)SCc1ccccc1 (stereo not drawn) | 92% | 100% | 109% | 69% | 79% | 92%
5 | CCCCCCCCCCCC(CCOc1ccc(C(=O)O)cc1)SCC (stereo not drawn) | 83% | 93% | 95% | 44% | 74% | 68%
6 | CCCCCCCCCCCC(Cl)CCOc1ccc(C(=O)OC)cc1 (stereo not drawn) | 84% | 87% | 100% | 45% | 53% | 80%
7 | CCCCCCCCCCCC(CCOc1ccc(C(=O)OC)cc1)SC(C)=O (stereo not drawn) | 81% | 89% | 94% | 59% | 70% | 83%
8 | COC(=O)c1ccc(OCCCCCCCCCCCO)cc1 | 92% | 94% | 94% | 72% | 86% | 140%
9 | COC(=O)c1ccc(OCCCCCCCCCCCCCCCO)cc1 | 93% | 98% | 96% | 89% | 104% | 98%
10 | COC(=O)c1ccc(OCCCCCCCCCCCOS(C)(=O)=O)cc1 | 91% | 105% | 105% | 72% | 81% | 79%
11 | COCCCCCCCCCCCOc1ccc(C(=O)OC)cc1 | 104% | 96% | 93% | 36% | 69% | 77%
12 | COC(=O)c1ccc(OCCCCCCCCCCCSC(C)=O)cc1 | 113% | 98% | 106% | 63% | 88% | 66%
13 | CCSCCCCCCCCCCCOc1ccc(C(=O)OC)cc1 | 100% | 100% | 110% | 65% | 74% | 71%
14 | CCCCSCCCCCCCCCCCOc1ccc(C(=O)OC)cc1 | 96% | 92% | 100% | 69% | 62% | 87%
15 | COC(=O)c1ccc(OCCCCCCCCCCCSCc2ccccc2)cc1 | 87% | 85% | 91% | 58% | 49% | 64%
16 | COC(=O)c1ccc(OCCCCCCCCCCCSC#N)cc1 | 160% | 102% | 102% | 145% | 94% | 80%
17 | COC(=O)c1ccc(OCCCCCCCCCCCCl)cc1 | 102% | 108% | 110% | 41% | 81% | 94%
18 | CCCCNCCCCCCCCCCCOc1ccc(C(=O)OC)cc1 | 96% | 95% | 102% | 114% | 88% | 104%
19 | CCCCNCCCCCCCCCCCOc1ccc(C(=O)OC)cc1.Cl | 89% | 96% | 100% | 66% | 71% | 87%
20 | CCCCNC(=O)CCCCCCCCCCOc1ccc(C(=O)OC)cc1 | 96% | 100% | 99% | 81% | 97% | 95%
21 | CCCCCCCCCCCCCCCCOc1ccc(C(=O)OC2CCN(C)CC2)cc1 | 96% | 87% | 85% | 117% | 110% | 100%

Row | Compound | Activity [1] | Activity [2] | Activity [3] | Activity [4] | Activity [5] | Activity [6]
22 | CCCCCCCCCCC/C=C/CCCOc1ccc(C(=O)OC)cc1 | 75% | 73% | 68% | 68% | 57% | 72%
23 | CCCCCCCCCCCCC/C=C\COc1ccc(C(=O)OC)cc1 | 82% | 83% | 89% | 89% | 83% | 96%
24 | CCCCCCCCCCCCCC#CCOc1ccc(C(=O)OC)cc1 | 89% | 83% | 89% | 57% | 66% | 78%
25 | COC(=O)c1ccc(OCC(=O)C23CC4CC(CC(C4)C2)C3)cc1 | 89% | 96% | 97% | 100% | 82% | 88%
26 | COC(=O)c1ccc(OCC2(C34CC5CC(CC(C5)C3)C4)SCCS2)cc1 | 93% | 89% | 94% | 112% | 83% | 94%
27 | CCCCCCCCCCCC(=O)CCOc1ccc(C(=O)OC)cc1 | 81% | 93% | 100% | 61% | 61% | 78%
28 | CCCCCCCCCCC/C(CCOc1ccc(C(=O)OC)cc1)=N/O | 64% | 67% | 74% | 32% | 43% | 53%
29 | CCCCCCCCCCCC1OC1CCCOc1ccc(C(=O)OC)cc1 (stereo not drawn) | 84% | 89% | 103% | 65% | 64% | 74%
30 | CCCCCCCCCCCCCCCCOc1ccc(C(=O)O)cc1Cl | 103% | 97% | 108% | 75% | 87% | 69%
31 | CCCCCCCCCCCCCCCCOc1ccc(C(=O)O)cc1[N+](=O)[O-] | 103% | 101% | 95% | 122% | 120% | 93%
32 | CCCCCCCCCCCCCCCCOc1c(Cl)cc(C(=O)O)cc1Cl | 103% | 105% | 98% | 103% | 89% | 100%
33 | CCCCCCCCCCCCCCCCOc1c(I)cc(C(=O)O)cc1I | 93% | 85% | 94% | 105% | 86% | 96%
34 | CCCCCCCCCCCCCCCCOc1c(C)cc(C(=O)O)cc1C | 97% | 89% | 78% | 82% | 79% | 68%
35 | CCCCCCCCCCCC(O)CCOc1ccc(C(=O)O)cc1 (stereo not drawn) | 116% | 112% | 105% | 53% | 60% | 69%
36 | CCCCCCCCCCCC(Cl)CCOc1ccc(C(=O)O)cc1 (stereo not drawn) | 60% | 69% | 72% | 47% | 53% | 59%
37 | CCCCCCCCCCCC(S)CCOc1ccc(C(=O)O)cc1 (stereo not drawn) | 83% | 89% | 94% | 47% | 53% | 76%
38 | CCCCCCCCCCCCCCCCOc1c(Br)cc(C(=O)OC)cc1Br | 82% | 94% | 94% | 88% | 103% | 96%
39 | CCCCCCCCCCCCCCCCOc1c(Br)cc(C(=O)OC)cc1[N+](=O)[O-] | 97% | 93% | 93% | 95% | 101% | 113%
40 | CCCCCCCCCCCC(CCOc1ccc(C(=O)OC)cc1)OS(=O)(=O)c1ccc(C)cc1 (stereo not drawn) | 98% | 103% | 102% | 86% | 91% | 91%
41 | CCCCCCCCCCCCCCC(C)(CC)Oc1ccc(C(=O)O)cc1 (stereo not drawn) | 102% |  | 100% | 94% |  | 94%
42 | CCCCCCCCCCCC(O)C(O)CCCOc1ccc(C(=O)O)cc1 (stereo not drawn) | 83% | 86% |  | 55% | 60% | 
